Reference: ChEMBL document CHEMBL1147708 (Bioorg Med Chem Lett, 2006)
pIC50: −log10 of the molar value. Blank lines part the entries; values can stand above or below the molecule they belong to.

Columns and labels:
Cytochrome P450 26A1 = molecular target: T1, Cytochrome P450 26A1 (Homo sapiens, UniProt O43174); test: Inhibition of CYP26 expressed in human T47D cell line
T1 sequence (O43174 whole entry): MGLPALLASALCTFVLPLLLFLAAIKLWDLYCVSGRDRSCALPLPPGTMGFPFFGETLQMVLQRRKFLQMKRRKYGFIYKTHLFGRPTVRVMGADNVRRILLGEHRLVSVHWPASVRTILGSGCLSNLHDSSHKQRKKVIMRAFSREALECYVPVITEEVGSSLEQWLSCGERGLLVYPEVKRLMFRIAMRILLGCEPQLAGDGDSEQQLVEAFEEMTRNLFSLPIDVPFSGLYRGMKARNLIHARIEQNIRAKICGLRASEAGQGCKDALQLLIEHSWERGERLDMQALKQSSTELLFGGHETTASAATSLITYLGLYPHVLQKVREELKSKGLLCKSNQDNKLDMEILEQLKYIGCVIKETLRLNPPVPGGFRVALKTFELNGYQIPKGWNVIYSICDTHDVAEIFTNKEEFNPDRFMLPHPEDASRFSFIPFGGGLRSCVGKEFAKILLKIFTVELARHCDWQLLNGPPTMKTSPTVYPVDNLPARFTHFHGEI

Cytochrome P450 3A4 = Cytochrome P450 3A4 (Homo sapiens, UniProt P08684)
Sequence of Cytochrome P450 3A4 (P08684 whole entry): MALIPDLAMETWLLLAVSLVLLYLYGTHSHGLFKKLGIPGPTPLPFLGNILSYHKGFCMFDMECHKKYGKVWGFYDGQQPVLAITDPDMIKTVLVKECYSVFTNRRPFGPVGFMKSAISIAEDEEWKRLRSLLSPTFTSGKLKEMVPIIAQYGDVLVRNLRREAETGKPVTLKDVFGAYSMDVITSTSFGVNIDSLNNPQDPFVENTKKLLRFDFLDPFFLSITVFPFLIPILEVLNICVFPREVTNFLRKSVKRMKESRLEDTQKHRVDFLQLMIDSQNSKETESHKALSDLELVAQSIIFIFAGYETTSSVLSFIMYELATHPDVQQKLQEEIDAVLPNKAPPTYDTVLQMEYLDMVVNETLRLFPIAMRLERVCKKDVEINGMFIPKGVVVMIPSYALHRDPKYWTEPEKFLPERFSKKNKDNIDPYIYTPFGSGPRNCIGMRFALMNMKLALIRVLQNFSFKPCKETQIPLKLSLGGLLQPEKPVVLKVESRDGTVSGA

Mus musculus [1] = organism: Mus musculus; conditions: in vivo, po, 5 mg/kg
[2] = Bioavailability in CD1 mouse; conditions: in vivo
Cytochrome P450 1A2 = molecular target: T2, Cytochrome P450 1A2 (Homo sapiens, UniProt P05177)
T2 sequence (P05177 whole entry): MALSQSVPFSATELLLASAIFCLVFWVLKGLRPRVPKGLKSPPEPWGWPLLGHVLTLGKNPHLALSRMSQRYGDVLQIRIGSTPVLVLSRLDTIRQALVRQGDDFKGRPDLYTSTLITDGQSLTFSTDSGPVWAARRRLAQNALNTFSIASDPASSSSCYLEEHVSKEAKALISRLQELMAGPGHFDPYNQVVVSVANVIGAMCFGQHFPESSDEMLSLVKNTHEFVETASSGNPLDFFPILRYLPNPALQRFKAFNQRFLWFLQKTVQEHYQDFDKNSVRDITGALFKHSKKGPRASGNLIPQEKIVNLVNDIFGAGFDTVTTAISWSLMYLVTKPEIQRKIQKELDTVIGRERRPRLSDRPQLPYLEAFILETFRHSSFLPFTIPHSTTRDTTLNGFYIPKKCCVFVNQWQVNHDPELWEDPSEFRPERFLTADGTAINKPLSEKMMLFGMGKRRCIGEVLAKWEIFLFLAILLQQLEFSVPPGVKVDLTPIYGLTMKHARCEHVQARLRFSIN

Cytochrome P450 2C9 = Cytochrome P450 2C9 (Homo sapiens, UniProt P11712)
Sequence of Cytochrome P450 2C9 (P11712 whole entry): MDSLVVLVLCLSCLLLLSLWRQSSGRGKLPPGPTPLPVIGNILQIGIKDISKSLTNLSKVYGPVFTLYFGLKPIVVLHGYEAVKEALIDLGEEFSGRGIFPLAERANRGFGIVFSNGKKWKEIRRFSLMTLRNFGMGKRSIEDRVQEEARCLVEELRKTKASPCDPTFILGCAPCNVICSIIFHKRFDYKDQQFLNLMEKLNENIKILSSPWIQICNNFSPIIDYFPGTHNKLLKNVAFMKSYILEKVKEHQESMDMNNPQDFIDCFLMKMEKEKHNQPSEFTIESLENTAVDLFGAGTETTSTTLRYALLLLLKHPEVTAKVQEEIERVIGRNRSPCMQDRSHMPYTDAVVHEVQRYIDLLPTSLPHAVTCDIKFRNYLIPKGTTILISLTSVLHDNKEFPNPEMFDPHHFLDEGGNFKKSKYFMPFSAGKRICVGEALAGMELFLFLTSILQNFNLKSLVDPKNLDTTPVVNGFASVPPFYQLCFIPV

T47D = test: Activity against human T47D cell line; assay type: functional
Cytochrome P450 2D6 = Cytochrome P450 2D6 (Homo sapiens, UniProt P10635)
Sequence of Cytochrome P450 2D6 (P10635 whole entry): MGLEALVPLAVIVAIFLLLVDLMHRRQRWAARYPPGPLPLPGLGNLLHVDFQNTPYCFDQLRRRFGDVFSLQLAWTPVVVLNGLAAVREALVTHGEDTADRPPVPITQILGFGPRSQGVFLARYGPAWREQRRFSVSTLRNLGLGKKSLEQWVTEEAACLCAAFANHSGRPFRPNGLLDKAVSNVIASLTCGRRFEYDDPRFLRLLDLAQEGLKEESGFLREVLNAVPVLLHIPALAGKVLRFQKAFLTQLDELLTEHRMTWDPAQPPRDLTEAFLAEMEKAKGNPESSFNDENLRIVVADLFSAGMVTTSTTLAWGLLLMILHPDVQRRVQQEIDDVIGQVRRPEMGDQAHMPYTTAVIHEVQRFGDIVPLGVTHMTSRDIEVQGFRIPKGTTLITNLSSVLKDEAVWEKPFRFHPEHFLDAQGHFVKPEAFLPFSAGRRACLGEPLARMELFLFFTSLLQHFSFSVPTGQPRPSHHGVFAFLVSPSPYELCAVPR

in vivo [3] = conditions: CD1, mouse, iv, 1 mg/kg
in vivo [4] = conditions: CD1, mouse, po, 5 mg/kg
[5] = Plasma concentration in CD1 mouse at 5 mg/kg, po after 8 hrs co-administered with 3-[6-(2-dimethylamino- 1-imidazol-1-yl-propyl)-naphthalen-2-yloxy]- 2,2-dimethyl-propionic acid at 10 mg/kg, po; assay type: ADME, organism-based
How it was run: (§1)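 Female CD-1 mice, about six weeks old, got atRA at 5 mg/kg by gavage (0.5 mg/mL in 1.5% v/v DMSO/safflower oil, 10 mL/kg). This was given immediately before the inhibitor at 10 mg/kg orally in water for injection. Three mice per timepoint gave cardiac EDTA blood. Plasma was acetonitrile-precipitated, and atRA was read by HPLC-UV against blank mouse plasma standards. AUC came from noncompartmental analysis of median values.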

Mus musculus [6] = test: AUC(0-tz) in CD1 mouse at 5 mg/kg, po; assay type: ADME, organism-based, Plasma; design: dose 5 mg/kg, route oral; conditions: in vivo
How it was run: (§2)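 Female CD-1 mice, about six weeks old, got atRA by oral gavage at 10 mL/kg (5 mg/kg), from a 0.5 mg/mL solution in 1.5% v/v DMSO in safflower oil. Three mice per timepoint gave terminal cardiac blood in EDTA.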

[7] = Plasma concentration in CD1 mouse at 5 mg/kg, po after 8 hrs co-administered with 3-[6-(2-dimethylamino- 1-imidazol-1-yl-butyl)-naphthalen-2-yloxy]- 2,2-dimethyl-propionic acid at 10 mg/kg, po; assay type: ADME, organism-based; how it was run: as §1
[8] = Plasma concentration in CD1 mouse at 5 mg/kg, po after 2 hrs co-administered with 3-[6-(2-dimethylamino- 1-imidazol-1-yl-propyl)-naphthalen-2-yloxy]- 2,2-dimethyl-propionic acid at 10 mg/kg, po; assay type: ADME, organism-based; how it was run: as §1
[9] = Plasma concentration in CD1 mouse at 5 mg/kg, po after 2 hrs; assay type: ADME, organism-based; design: dose 5 mg/kg, route oral; how it was run: as §2
Mus musculus [10] = test: AUC(0-tz) in CD1 mouse at 5 mg/kg, po co-administered with 3-[6-(2-dimethylamino- 1-imidazol-1-yl-propyl)-naphthalen-2-yloxy]- 2,2-dimethyl-propionic acid at 10 mg/kg, po; assay type: ADME, organism-based, Plasma; conditions: in vivo; how it was run: as §1
[11] = Plasma concentration in CD1 mouse at 5 mg/kg, po after 2 hrs co-administered with 3-[6-(2-dimethylamino- 1-imidazol-1-yl-butyl)-naphthalen-2-yloxy]- 2,2-dimethyl-propionic acid at 10 mg/kg, po; assay type: ADME, organism-based; how it was run: as §1
Mus musculus [12] = test: AUC(0-tz) in CD1 mouse at 5 mg/kg, po co-administered with 3-[6-(2-dimethylamino- 1-imidazol-1-yl-butyl)-naphthalen-2-yloxy]- 2,2-dimethyl-propionic acid at 10 mg/kg, po; assay type: ADME, organism-based, Plasma; conditions: in vivo; how it was run: as §1
[13] = Plasma concentration in CD1 mouse at 5 mg/kg, po after 8 hrs; assay type: ADME, organism-based; design: dose 5 mg/kg, route oral; how it was run: as §2

- pIC50 (Cytochrome P450 26A1): 6.39
SMILES: CN(C)C[C@@H](c1ccc2cc(OCC(C)(C)C(=O)O)ccc2c1)n1ccnc1

- pIC50 (Cytochrome P450 26A1): 7.22
SMILES: CCCCN(C)[C@H](C)[C@@H](c1ccc2cc(OCC(C)(C)C(=O)O)ccc2c1)n1ccnc1

- pIC50 (Cytochrome P450 26A1): 8.85
- pIC50 (Cytochrome P450 3A4): 6.00
SMILES: CCN(CC)[C@H](C)[C@@H](c1ccc2cc(OCC3(C(=O)O)CCCC3)ccc2c1)n1ccnc1

- pIC50 (Cytochrome P450 26A1): 7.46
- pIC50 (Cytochrome P450 3A4): 5.12
SMILES: C[C@H]([C@@H](c1ccc2cc(OCC3(C(=O)O)CC3)ccc2c1)n1ccnc1)N(C)C

- pIC50 (Cytochrome P450 26A1): 8.80
- pIC50 (Cytochrome P450 3A4): 6.10
SMILES: CC(C)N(C)[C@H](C)[C@@H](c1ccc2cc(OCC3(C(=O)O)CCCC3)ccc2c1)n1ccnc1

- pIC50 (Cytochrome P450 26A1): 7.40
- pIC50 (Cytochrome P450 3A4): 5.15
SMILES: C[C@H]([C@@H](c1ccc2cc(OCC3(C(=O)O)CCC3)ccc2c1)n1ccnc1)N(C)C

- pIC50 (Cytochrome P450 26A1): 6.90
SMILES: C[C@H]([C@@H](c1ccc2cc(OCC(C)(C)C(=O)O)ccc2c1)n1ccnc1)N(C)C1CCCCC1

- pIC50 (Cytochrome P450 26A1): 8.52
SMILES: CC(C)N(C)[C@H](C)[C@@H](c1ccc2cc(OCC(C)(C)C(=O)O)ccc2c1)n1ccnc1

- AUC (Mus musculus [1]): 17500 ng·h/mL
- pIC50 (Cytochrome P450 26A1): 7.95
- bioavailability [2]: 99%
- pIC50 (Cytochrome P450 1A2): < 5.30
- pIC50 (Cytochrome P450 2C9): < 5.30
- pIC50 (Cytochrome P450 2D6): < 5.30
- half-life (in vivo [3]): 148 min
- Cmax (in vivo [4]): 23 µM
- pIC50 (Cytochrome P450 3A4): 5.10
SMILES: C[C@H]([C@@H](c1ccc2cc(OCC3(C(=O)O)CCCCC3)ccc2c1)n1ccnc1)N(C)C
- Activity (T47D): <100 nM

- AUC (Mus musculus [1]): 18900 ng·h/mL
- pIC50 (Cytochrome P450 26A1): 8.38
- bioavailability [2]: 99%
- pIC50 (Cytochrome P450 1A2): < 5.30
- pIC50 (Cytochrome P450 2C9): < 5.30
- pIC50 (Cytochrome P450 2D6): < 5.30
- half-life (in vivo [3]): 426 min
- Cmax (in vivo [4]): 13 µM
- pIC50 (Cytochrome P450 3A4): 5.64
SMILES: CCN(C)[C@H](C)[C@@H](c1ccc2cc(OCC3(C(=O)O)CCCC3)ccc2c1)n1ccnc1
- Activity (T47D): <100 nM

SMILES: C[C@H]([C@@H](c1ccc2cc(OCC(C)(C)C(=O)O)ccc2c1)n1ccnc1)N(C)C
- Activity (T47D): 125 nM

- pIC50 (Cytochrome P450 26A1): 8.30
SMILES: CCN(CC)[C@H](C)[C@@H](c1ccc2cc(OCC(C)(C)C(=O)O)ccc2c1)n1ccnc1

- pIC50 (Cytochrome P450 26A1): 7.47
- pIC50 (Cytochrome P450 3A4): 5.67
SMILES: C[C@H]([C@@H](c1ccc2cc(OCC(C)(C)C(=O)O)ccc2c1)n1ccnc1)N1CCOCC1

- AUC (Mus musculus [1]): 5430 ng·h/mL
- pIC50 (Cytochrome P450 26A1): 8.89
- bioavailability [2]: 73%
- pIC50 (Cytochrome P450 1A2): < 5.30
- pIC50 (Cytochrome P450 2C9): < 5.30
- pIC50 (Cytochrome P450 2D6): < 5.30
- half-life (in vivo [3]): 166 min
- Cmax (in vivo [4]): 6.7 µM
SMILES: CC[C@H]([C@@H](c1ccc2cc(OCC(C)(C)C(=O)O)ccc2c1)n1ccnc1)N(C)C
- Activity (T47D): <5 nM

- pIC50 (Cytochrome P450 26A1): 6.23
SMILES: C[C@H]([C@@H](c1ccc2cc(OCC(C)(C)C(=O)O)ccc2c1)n1ccnc1)N1CCCC1

- pIC50 (Cytochrome P450 26A1): 8.05
SMILES: CCN(C)[C@H](C)[C@@H](c1ccc2cc(OCC(C)(C)C(=O)O)ccc2c1)n1ccnc1

- AUC (Mus musculus [1]): 5800 ng·h/mL
- pIC50 (Cytochrome P450 26A1): 8.14
- bioavailability [2]: 77%
- pIC50 (Cytochrome P450 1A2): < 5.30
- pIC50 (Cytochrome P450 2C9): < 5.30
- pIC50 (Cytochrome P450 2D6): < 5.30
- half-life (in vivo [3]): 149 min
- Cmax (in vivo [4]): 5.5 µM
- pIC50 (Cytochrome P450 3A4): 5.09
SMILES: C[C@H]([C@@H](c1ccc2cc(OCC3(C(=O)O)CCCC3)ccc2c1)n1ccnc1)N(C)C
- Activity (T47D): <100 nM

- pIC50 (Cytochrome P450 26A1): 7.43
SMILES: CCC(CC)(COc1ccc2cc([C@H]([C@@H](C)N(C)C)n3ccnc3)ccc2c1)C(=O)O

- pIC50 (Cytochrome P450 26A1): 7.33
- pIC50 (Cytochrome P450 3A4): < 4.70
SMILES: C[C@H]([C@@H](c1ccc2cc(OCC3(C(=O)O)CCOCC3)ccc2c1)n1ccnc1)N(C)C

- pIC50 (Cytochrome P450 26A1): 7.59
SMILES: CN(C)C(C)(C)[C@@H](c1ccc2cc(OCC(C)(C)C(=O)O)ccc2c1)n1ccnc1

- concentration at 8 h [5]: 40 nM
- AUC (Mus musculus [6]): 1690 ng·h/mL
- concentration at 8 h [7]: 2730 nM
- concentration at 2 h [8]: 6.66 µM
- concentration at 2 h [9]: 5.24 µM
- AUC (Mus musculus [10]): 6470 ng·h/mL
- concentration at 2 h [11]: 7.72 µM
- AUC (Mus musculus [12]): 9900 ng·h/mL
- concentration at 8 h [13]: < 10 nM
SMILES: CC1=C(/C=C/C(C)=C/C=C/C(C)=C/C(=O)O)C(C)(C)CCC1 [TRETINOIN]
